Assay results from ChEMBL document CHEMBL1122338, “Mutagenicity and chemistry of N-nitroso-N-(p-substituted-benzyl)methylamines” (1983).
Where “and” joins values, the source holds several entries; their conditions need not be identical. Equal values may be shown once.

Experiments:
[1] = tested on: Salmonella typhimurium; assay: Activity expressed as no. of revertants per plate in Salmonella Typhimurium TA1535 with and without hamster S9 cells (3 mg/plate) at the dose of 50 ug; type: functional, Salmonella enterica subsp. enterica serovar Typhimurium
[2] = tested on: S9; assay: (§1) Activity expressed as no. of revertants per plate in strain TA1535 with and without hamster S9 cells (3 mg/plate) at the dose of 500 ug; type: functional, Cricetulus griseus
[3] = tested on: S9; assay: Activity expressed as no. of revertants per plate in strain TA1535 with and without hamster S9 cells (3 mg/plate) at the dose of 1000 ug; type: functional, Cricetulus griseus
[4] = tested on: S9; assay: (§2) Activity expressed as no. of revertants per plate in strain TA1535 with and without hamster S9 cells (3 mg/plate) at the dose of 5 ug; type: functional, Cricetulus griseus
[5] = tested on: S9; assay: Activity expressed as no. of revertants per plate in strain TA1535 with and without hamster S9 cells (3 mg/plate) at the dose of 100 ug; type: functional, Cricetulus griseus
[6] = tested on: S9; assay: (§3) Activity expressed as no. of revertants per plate in strain TA1535 with and without hamster S9 cells (3 mg/plate) at the dose of 2.5 ug; type: functional, Cricetulus griseus
[7] = tested on: S9; assay: (§4) Activity expressed as no. of revertants per plate in strain TA1535 with hamster S9 cells (3 mg/plate); type: functional, Cricetulus griseus
[8] = tested on: S9; assay: (§5) Activity expressed as no. of revertants per plate in strain TA1535 with and without hamster S9 cells (3 mg/plate) at the dose of 250 ug; type: functional, Cricetulus griseus
[9] = tested on: S9; assay: Activity expressed as no. of revertants per plate in strain TA1535 with and without hamster S9 cells (3 mg/plate) at the dose of 25 ug; type: functional, Cricetulus griseus
[10] = tested on: S9; assay: (§6) Activity expressed as no. of revertants per plate in strain TA1535 with and without hamster S9 cells (3 mg/plate) at the dose of 1 ug; type: functional, Cricetulus griseus
[11] = tested on: S9; assay: (§7) Activity expressed as no. of revertants per plate in strain TA1535 with and without hamster S9 cells (3 mg/plate) at the dose of 10 ug; type: functional, Cricetulus griseus
[12] = tested on: S9; assay: as §1; type: functional, Salmonella enterica subsp. enterica serovar Typhimurium
In short: (§8)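 Ames plate incorporation test in Salmonella TA1535 (base-pair substitution detector), with or without Aroclor 1254-induced hamster S9 mix (3 mg/plate). Doses span a 10-point range of 1–1000 μg/plate. At least two independent dose-response studies, each on duplicate plates; mean revertants per plate reported. Counts are significant when above twice the historical or twice the current control mean, whichever is greater.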

[13] = tested on: S9; assay: as §1; type: functional, Cricetulus griseus; in short: as §8; remark: listed apart in the source
[14] = tested on: S9; assay: as §4; type: functional, Cricetulus griseus; in short: as §8; remark: listed apart in the source
[15] = tested on: S9; assay: as §2; type: functional, Cricetulus griseus; in short: as §8; remark: listed apart in the source
[16] = tested on: S9; assay: as §6; type: functional, Cricetulus griseus; in short: as §8; remark: listed apart in the source
[17] = tested on: S9; assay: as §7; type: functional, Cricetulus griseus; in short: as §8; remark: listed apart in the source
[18] = tested on: S9; assay: as §3; type: functional, Cricetulus griseus; in short: as §8; remark: listed apart in the source
[19] = tested on: S9; assay: as §5; type: functional, Cricetulus griseus; in short: as §8; remark: listed apart in the source
[20] = tested on: S9; assay: Activity expressed as no. of revertants per plate in strain TA1535 without hamster S9 cells (3 mg/plate) at the dose of 250 ug; type: functional, Cricetulus griseus; in short: as §8
[21] = tested on: S9; assay: Activity expressed as no. of revertants per plate in strain TA1535 without hamster S9 cells (3 mg/plate) at the dose of 50 ug; type: functional, Cricetulus griseus; in short: as §8

| Compound | Activity [4] | Activity [5] | Activity [6] | Activity [7] | Activity [8] | Activity [9] | Activity [10] | Activity [11] | also measured |
| --- | --- | --- | --- | --- | --- | --- | --- | --- | --- |
| CN(Cc1ccc(C(=O)O)cc1)N=O | 13 and 6 | 13 and 10 | 12 and 6 | 11 and 6 | 15 and 7 | 6 and 4 | 12 and 8 |  | Activity [1]: 8 and 5 and 10 and 7; Activity [2]: 10 and 8; Activity [3]: 14 and 9 |
| CN(Cc1ccc([N+](=O)[O-])cc1)N=O | 14 and 11 |  | 18 and 15 | 13 and 9 |  | 13 and 27 | 17 and 11 | 10 and 12 |  |
| CN(Cc1ccccc1)N=O | 15 and 24 | 17 and 44 | 18 and 24 | 14 and 20 | 23 and 58 | 18 and 24 | 14 and 21 | 12 |  |
| CN(Cc1ccc(Cl)cc1)N=O |  |  |  | 13 |  |  |  |  | Activity [12]: 913; Activity [13]: 10; Activity [14]: 19; Activity [15]: 20 and 17; Activity [16]: 13 and 9; Activity [17]: 12 and 32; Activity [18]: 18 and 15 |
| CN(Cc1ccc(C#N)cc1)N=O | 29 |  | 26 and 19 | 21 and 13 |  | 29 and 45 | 25 and 14 | 23 and 32 |  |
| CN(Cc1ccc(F)cc1)N=O | 12 and 10 |  | 16 and 7 | 14 and 6 | 39 | 13 and 17 | 15 and 8 | 13 and 8 | Activity [2]: 21 and 50; Activity [19]: 17; Activity [3]: 16 |
| COc1ccc(CN(C)N=O)cc1 | 15 and 10 | 15 and 44 | 21 and 19 | 11 and 8 | 56 | 18 and 17 | 10 and 13 | 24 and 14 | Activity [1]: 11 and 26; Activity [20]: 20; Activity [21]: 19 |
